# Results as given in ChEMBL document CHEMBL1671655, “Anidulafungin is fungicidal and exerts a variety of postantifungal effects against Candida albicans, C. glabrata, C. parapsilosis, and C. krusei isolates” (2009).
# Activity calls are given as the source filed them. No cut-off for these calls is given here. Starred links: 1 amine or outer side, 2 acyl side, 3 side chain; linkers in the order of their positions; H or OH if unused. Positions of bridges follow the written chain, without caps; N, C: chain ends. Non-standard residues stand in square brackets, D forms with d. Residues, ends and D or L forms follow the SMILES beside them. *: point of attachment. pTerphenylCO(4''-OnC5H11) = CCCCCOc1ccc(-c2ccc(-c3ccc(C(=O)*)cc3)cc2)cc1; Orn(4R-OH,5R-OH) = O=C([C@H](C[C@@H](O)[C@@H](O)N[*:3])N[*:1])[*:2]; hTyr(3S-OH,4S-OH) = N[C@H](C(=O)O)[C@H](O)[C@@H](O)c1ccc(O)cc1; Pro(3S-OH,4S-Me) = C[C@H]1CN[C@H](C(=O)O)[C@H]1O; Hyp = O=C(O)[C@@H]1C[C@@H](O)CN1
# How the values were obtained:
# [1] = test system: Nakaseomyces glabratus; test: Antifungal activity against Candida glabrata isolate 1 assessed as cell wall damage at 4 times MIC by Transmission electron microscopy; type: functional, organism-based
# Outline: (§1)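 Cells recovered 8 h after a 1-h drug exposure were grown on SDA for 24 h at 35°C. Colonies fixed at 4°C in 0.1 M cacodylate (pH 7.2) with 2% glutaraldehyde and 2% paraformaldehyde, ethanol-dehydrated and embedded in Lowicryl K4M. Thin sections examined by transmission EM.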
# [2] = test system: Nakaseomyces glabratus; test: Increase in susceptibility to calcofluor white in Candida glabrata isolate 3 assessed as cell wall damage at 16 times MIC after 1 hr relative to control; type: functional, organism-based
# Outline: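 Cells recovered 8 h after a 1-h drug exposure were grown to exponential phase in YPD with 1% glucose and adjusted to OD599 0.1. Undiluted and 10-fold serially diluted cultures were spotted onto YPD plates containing calcofluor white, then incubated at 30°C for 72 h. Growth compared with no-drug control cells; triplicate.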
# [3] = test system: Pichia kudriavzevii; test: Antifungal activity against Candida krusei isolate 1 by CLSI M27-A3 broth microdilution method; type: functional
# Outline: (§2)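 CLSI M27-A3 broth microdilution in RPMI 1640 buffered to pH 7.0 with MOPS. Starting inoculum 0.5 x 10^3 to 2.5 x 10^3 cells/ml, incubated at 35°C. MIC read as the lowest concentration giving >50% growth reduction versus control. Each isolate tested on at least three occasions.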
# [4] = test system: Nakaseomyces glabratus; test: Antifungal activity against Candida glabrata isolate 1 by CLSI M27-A3 broth microdilution method; type: functional; outline: as §2
# [5] = test system: Candida parapsilosis; test: Increase in susceptibility to SDS in Candida parapsilosis isolate A assessed as cell wall damage at MIC after 1 hr relative to control; type: functional, organism-based
# Outline: (§3)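 Cells recovered 8 h after a 1-h drug exposure were grown in YPD with 1% glucose to exponential phase and adjusted to OD599 0.1. Undiluted culture and 10-fold serial dilutions were spotted onto YPD plates containing SDS (0.01 to 0.04%), then incubated 72 h at 30°C. Growth compared with unexposed control cells; triplicate.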
# [6] = test system: Candida parapsilosis; test: Antifungal activity against Candida parapsilosis by NCCLS M27A broth microdilution method; type: functional; conditions: Lodderomyces parapsilosis
# [7] = test system: Candida parapsilosis; test: Antifungal activity against Candida parapsilosis isolate 1 by CLSI M27-A3 broth microdilution method; type: functional; conditions: Lodderomyces parapsilosis; outline: as §2
# [8] = test system: Nakaseomyces glabratus; test: Increase in susceptibility to SDS in Candida glabrata isolate 1 assessed as cell wall damage at 4 times MIC after 1 hr relative to control; type: functional, organism-based; outline: as §3
# [9] = test system: Pichia kudriavzevii; test: Antifungal activity against Candida krusei isolate 1 assessed as cell wall damage at MIC by Transmission electron microscopy; type: functional, organism-based; outline: as §1
# [10] = test system: Candida parapsilosis; test: Fungicidal activity against Candida parapsilosis isolate A assessed as log reduction in bacterial count at 4 times MIC after 48 hrs by time-kill analysis; type: functional; conditions: Lodderomyces parapsilosis
# Outline: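 Isolates subcultured twice on SDA, then suspended to 0.5 McFarland and diluted into RPMI 1640 (MOPS, pH 7.0) with or without anidulafungin, giving about 1 x 10^5 to 5 x 10^5 CFU/ml. Tubes were shaken at 35°C. Samples were taken at 0, 2, 4, 8, 12, 24 and 48 h, serially diluted 10-fold, plated on SDA, and CFU counted after 48 h at 35°C. Each isolate was run twice; mean values.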
# [11] = test system: Candida tropicalis; test: Antifungal activity against Candida tropicalis by NCCLS M27A broth microdilution method; type: functional
# [12] = test system: Pichia kudriavzevii; test: Increase in susceptibility to SDS in Candida krusei isolate ATCC 6258 assessed as cell wall damage at MIC after 1 hr relative to control; type: functional, organism-based; outline: as §3
# [13] = test system: Candida albicans; test: Antifungal activity against Candida albicans isolate 1 by CLSI M27-A3 broth microdilution method; type: functional; outline: as §2
# [14] = test system: Candida albicans; test: Antifungal activity against Candida albicans ATCC 90028 assessed as time period for bacterial growth inhibition at 16 times MIC after 1 hr drug exposure; type: functional
# Outline: (§4)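 Inoculum of about 1 x 10^5 to 5 x 10^5 CFU/ml in MOPS-buffered RPMI (pH 7.0), shaken at 35°C and exposed to drug for 1 h. Cells then washed and centrifuged three times and resuspended in drug-free warm RPMI. Samples plated on SDA at 0, 2, 4, 8, 12, 24 and 48 h, with CFU counted after 48 h at 35°C. Run twice per isolate; values are means.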
# [15] = test system: Candida albicans; test: Fungicidal activity against Candida albicans isolate 2 assessed as log reduction in bacterial count at 16 times MIC after 48 hrs by time-kill analysis; type: functional; conditions: isolate 2, 48 h
# Outline: (§5)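 Isolates subcultured twice on SDA, suspended to 0.5 McFarland, giving ~1 x 10^5 to 5 x 10^5 CFU/ml in MOPS-buffered RPMI 1640 (pH 7.0) with or without drug at multiples of MIC (MIC by CLSI M27-A3). Tubes shaken at 35°C with continuous drug. Sampled at 0–48 h, diluted 10-fold and plated on SDA; CFU counted after 48 h at 35°C. Run twice per isolate; means.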
# [16] = test system: Candida albicans; test: Fungicidal activity against Candida albicans isolate 1 assessed as log reduction in bacterial count at 4 times MIC after drug exposure for 1 hr followed by washout measured after 48 hrs in the absence of drug by PAFE study; type: functional
# Outline: (§6)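 Starting inoculum ~1 x 10^5 to 5 x 10^5 CFU/ml in MOPS-buffered RPMI 1640 (pH 7.0) with drug at multiples of the CLSI M27-A3 MIC. After 1 h at 35°C, cells washed and centrifuged three times at 1,400 x g for 10 min, then resuspended in warm drug-free RPMI. Shaken at 35°C and plated on SDA at 0–48 h; CFU counted after 48 h. Run twice per isolate; means.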
# [17] = test system: Nakaseomyces glabratus; test: Fungicidal activity against Candida glabrata isolate 1 assessed as log reduction in bacterial count at 16 times MIC after drug exposure for 1 hr followed by washout measured after 48 hrs in the absence of drug by PAFE study; type: functional; outline: as §6
# [18] = test system: Nakaseomyces glabratus; test: Fungicidal activity against Candida glabrata isolate 1 assessed as log reduction in bacterial count at MIC after 48 hrs by time-kill analysis; type: functional; conditions: isolate 1, 48 h; outline: as §5
# [19] = test system: Candida albicans; test: Antifungal activity against Candida albicans ATCC 90028 assessed as time period for bacterial growth inhibition at 4 times MIC after 1 hr drug exposure; type: functional; outline: as §4
# [20] = test system: Candida albicans; test: Antifungal activity against Candida albicans isolate 1 assessed as time period for bacterial growth inhibition at 4 times MIC after 1 hr drug exposure; type: functional; outline: as §4
# [21] = test system: Candida parapsilosis; test: Fungicidal activity against Candida parapsilosis isolate A assessed as log reduction in bacterial count at 4 times MIC after drug exposure for 1 hr followed by washout measured after 48 hrs in the absence of drug by PAFE study; type: functional; conditions: Lodderomyces parapsilosis
# Outline: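 Inoculum about 1 x 10^5 to 5 x 10^5 CFU/ml in RPMI 1640 (MOPS, pH 7.0) with drug, shaken at 35°C for 1 h. Cells were then washed and centrifuged at 1,400 x g for 10 min (3 cycles) and resuspended in warm drug-free RPMI. Samples plated on SDA at 0, 2, 4, 8, 12, 24 and 48 h; CFU counted after 48 h at 35°C. Run twice per isolate; means.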
# [22] = test system: Candida albicans; test: Fungicidal activity against Candida albicans isolate S assessed as log reduction in bacterial count at 4 times MIC after drug exposure for 1 hr followed by washout measured after 48 hrs in the absence of drug by PAFE study; type: functional; outline: as §6
# [23] = test system: Pichia kudriavzevii; test: Antifungal activity against Candida krusei by NCCLS M27A broth microdilution method; type: functional
# [24] = test system: Nakaseomyces glabratus; test: Fungicidal activity against Candida glabrata isolate 3 assessed as log reduction in bacterial count at 4 times MIC after 48 hrs by time-kill analysis; type: functional; conditions: isolate 3, 48 h; outline: as §5
smiles,measurement,setting,value
"CCCCCOc1ccc(-c2ccc(-c3ccc(C(=O)N[C@H]4C[C@@H](O)[C@@H](O)NC(=O)[C@@H]5[C@@H](O)[C@@H](C)CN5C(=O)[C@H]([C@@H](C)O)NC(=O)[C@H]([C@H](O)[C@@H](O)c5ccc(O)cc5)NC(=O)[C@@H]5C[C@@H](O)CN5C(=O)[C@H]([C@@H](C)O)NC4=O)cc3)cc2)cc1 [ANIDULAFUNGIN] ({pTerphenylCO(4''-OnC5H11)}-[Orn(4R-OH,5R-OH)]T[Hyp][hTyr(3S-OH,4S-OH)]T[Pro(3S-OH,4S-Me)]; lactam 1-C)",Activity,[1],Active
same,Activity,[2],Active
same,MIC,[3],0.03 µg/mL
same,MIC,[4],0.06 µg/mL
same,Activity,[5],Active
same,MIC90,[6],2 µg/mL
same,MIC,[7],2 µg/mL
same,Activity,[8],Active
same,Activity,[9],Active
same,log reduction,[10],3.19 log CFU/ml
same,MIC90,[11],0.06 µg/mL
same,Activity,[12],Active
same,MIC,[13],0.015 µg/mL
same,Time,[14],8 h
same,log reduction,[15],2.86 log CFU/ml
same,log reduction,[16],1.18
same,log reduction,[17],3.36
same,log reduction,[18],1.8 log CFU/ml
same,Time,[19],8 h
same,Time,[20],8 h
same,log reduction,[21],2.54
same,log reduction,[22],2.09 log CFU/ml
same,MIC90,[23],0.06 µg/mL
same,log reduction,[24],2.76 log CFU/ml
